Results taken from ChEMBL document CHEMBL2311298, “2H-chromene derivatives bearing thiazolidine-2,4-dione, rhodanine or hydantoin moieties as potential anticancer agents” (Eur J Med Chem, 2013).

Assays:
NIH3T3 = experiment: Anticancer activity against mouse NIH/3T3 cells assessed as cell viability after 72 hrs by MTT reduction assay; assay type: cell-based; details: NIH3T3, 72 h
In short: (§1)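 Cells grown in RPMI 1640 with 10% FBS, 100 units/ml penicillin-G and streptomycin, 37 °C, 5% CO2. A549, MCF-7 and NIH/3T3 grown as monolayers, K562 and MOLT-4 in suspension. Seeding densities (cells/ml): A549 40,000, K562 40,000, MCF-7 30,000, MOLT-4 40,000, NIH/3T3 50,000. Overnight at 37 °C, then 3-4 concentrations added.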

MCF7 = experiment: Anticancer activity against human MCF7 cells assessed as cell viability after 72 hrs by MTT reduction assay; assay type: functional, cell-based; details: MCF7, 72 h; in short: as §1
MOLT-4 [1] = experiment: Anticancer activity against human MOLT4 cells assessed as cell viability at 20 uM after 72 hrs by trypan blue exclusion assay; assay type: functional; details: MOLT-4, 72 h, read-out: Activity
In short: (§2)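 MOLT-4 cells in RPMI 1640 with 10% FBS, grown in suspension at 37 °C, 5% CO2. Cells exposed for 72 h as in the MTT assay, with each compound at a single concentration. Suspension mixed 1:1 with trypan blue. Clear (viable) and blue cells counted on a hemocytometer. Percent viable cells expressed relative to control wells.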

A549 = experiment: Anticancer activity against human A549 cells assessed as cell viability after 72 hrs by MTT reduction assay; assay type: functional, cell-based; details: A549, 72 h; in short: as §1
K562 = experiment: Anticancer activity against human K562 cells assessed as cell viability after 72 hrs by MTT reduction assay; assay type: functional, cell-based; details: K562, 72 h; in short: as §1
MOLT-4 [2] = experiment: Anticancer activity against human MOLT4 cells assessed as cell viability after 72 hrs by MTT reduction assay; assay type: functional, cell-based; details: MOLT-4, 72 h; in short: as §1
MOLT-4 [3] = experiment: Anticancer activity against human MOLT4 cells assessed as cell viability at 75 uM after 72 hrs by trypan blue exclusion assay; assay type: functional; details: MOLT-4, 72 h, read-out: Activity; in short: as §2
MOLT-4 [4] = experiment: Anticancer activity against human MOLT4 cells assessed as cell viability at 25 uM after 72 hrs by trypan blue exclusion assay; assay type: functional; details: MOLT-4, 72 h, read-out: Activity; in short: as §2
MOLT-4 [5] = experiment: Anticancer activity against human MOLT4 cells assessed as cell viability at 50 uM after 72 hrs by trypan blue exclusion assay; assay type: functional; details: MOLT-4, 72 h, read-out: Activity; in short: as §2
MOLT-4 [6] = experiment: Anticancer activity against human MOLT4 cells assessed as cell viability at 65 uM after 72 hrs by trypan blue exclusion assay; assay type: functional; details: MOLT-4, 72 h, read-out: Activity; in short: as §2
MOLT-4 [7] = experiment: Anticancer activity against human MOLT4 cells assessed as cell viability at 100 uM after 72 hrs by trypan blue exclusion assay; assay type: functional; details: MOLT-4, 72 h, read-out: Activity; in short: as §2
MOLT-4 [8] = experiment: Anticancer activity against human MOLT4 cells assessed as cell viability at 10 uM after 72 hrs by trypan blue exclusion assay; assay type: functional; details: MOLT-4, 72 h, read-out: Activity; in short: as §2
MOLT-4 [9] = experiment: Anticancer activity against human MOLT4 cells assessed as cell viability at 40 uM after 72 hrs by trypan blue exclusion assay; assay type: functional; details: MOLT-4, 72 h, read-out: Activity; in short: as §2

| Compound | IC50 (MCF7) | IC50 (A549) | IC50 (K562) | IC50 (MOLT-4 [2]) | IC50 (NIH3T3) | viability at 20 µM (MOLT-4 [1]) | viability at 75 µM (MOLT-4 [3]) | viability at 25 µM (MOLT-4 [4]) | viability at 50 µM (MOLT-4 [5]) | viability at 65 µM (MOLT-4 [6]) | viability at 100 µM (MOLT-4 [7]) | viability at 10 µM (MOLT-4 [8]) | viability at 40 µM (MOLT-4 [9]) |
| --- | --- | --- | --- | --- | --- | --- | --- | --- | --- | --- | --- | --- | --- |
| CC1Oc2ccc(Br)cc2C=C1/C=C1\SC(=O)N(C)C1=O (racemic) | > 50 µM | > 50 µM | > 50 µM | > 50 µM |  |  |  |  |  |  |  |  |  |
| O=C1NC(=O)/C(=C/C2=Cc3cc(Br)ccc3OC2)N1 | 51 µM | 19.3 µM | 79.3 µM | 77.5 µM | 35.9 µM |  | 60.1% |  |  |  |  |  |  |
| CC1Oc2ccc(Br)cc2C=C1/C=C1/C(=O)NC(=N)N1C (racemic) | 84.8 µM | 121 µM | 51.8 µM | 56.6 µM | 87.7 µM |  |  |  | 54.3% |  |  |  |  |
| CC1Oc2ccc(Br)cc2C=C1/C=C1\SC(=O)NC1=O (racemic) | 67.6 µM | 65.5 µM | 77 µM | 64.5 µM | 56.2 µM |  |  |  |  | 53.3% |  |  |  |
| CC1Oc2ccc(Br)cc2C=C1/C=C1\SC(=S)N(CC(=O)O)C1=O (racemic) | > 50 µM | > 50 µM | > 50 µM | > 50 µM |  |  |  |  |  |  |  |  |  |
| COc1cccc2c1OCC(/C=C1\SC(=S)N(CC(=O)O)C1=O)=C2 | > 200 µM | > 200 µM | > 200 µM | > 200 µM |  |  |  |  |  |  |  |  |  |
| O=C1NC(=O)/C(=C/C2=Cc3ccccc3OC2)S1 | 99.4 µM | 192 µM | 98.9 µM | 101 µM | > 200 µM |  |  |  |  |  | 53.4% |  |  |
| O=C1NC(=O)/C(=C/C2=Cc3cc(Br)ccc3OC2)S1 | 57.9 µM | 79.5 µM | 49.8 µM | 54.7 µM | 56.5 µM |  |  |  | 52.7% |  |  |  |  |
| O=C1NC(=S)S/C1=C\C1=Cc2cc(Br)ccc2OC1 | 40.4 µM | 51 µM | 33.7 µM | 38.2 µM | 27.8 µM |  |  |  |  |  |  |  | 46.7% |

The next lines start with results.

| IC50 (MCF7) | IC50 (A549) | IC50 (K562) | IC50 (MOLT-4 [2]) | Compound | IC50 (NIH3T3) | viability at 20 µM (MOLT-4 [1]) | viability at 75 µM (MOLT-4 [3]) | viability at 25 µM (MOLT-4 [4]) | viability at 50 µM (MOLT-4 [5]) | viability at 65 µM (MOLT-4 [6]) | viability at 100 µM (MOLT-4 [7]) | viability at 10 µM (MOLT-4 [8]) | viability at 40 µM (MOLT-4 [9]) |
| --- | --- | --- | --- | --- | --- | --- | --- | --- | --- | --- | --- | --- | --- |
| 19.9 µM | 47.5 µM | 31.6 µM | 20.5 µM | CC1Oc2ccc(Br)cc2C=C1/C=C1\SC(=S)NC1=O (racemic) | 28.7 µM | 53.1% |  |  |  |  |  |  |  |
| 149 µM | 89.4 µM | 96.5 µM | 72 µM | CN1C(=N)NC(=O)/C1=C/C1=Cc2ccccc2OC1 | 106 µM |  | 49.5% |  |  |  |  |  |  |
| > 25 µM | > 25 µM | > 25 µM | > 25 µM | O=C(O)CN1C(=O)/C(=C/C2=Cc3cc(Br)ccc3OC2)SC1=S |  |  |  |  |  |  |  |  |  |
| 15.3 µM | 17.5 µM | 10.6 µM | 24.8 µM | CC1Oc2ccc(Br)cc2C=C1/C=C1\NC(=O)NC1=O (racemic) | 25.2 µM |  |  | 41.3% |  |  |  |  |  |
| > 200 µM | > 200 µM | > 200 µM | > 200 µM | CCN1C(=O)S/C(=C\C2=Cc3ccccc3OC2)C1=O |  |  |  |  |  |  |  |  |  |
| 68.7 µM | 73.1 µM | 55.3 µM | 52 µM | O=C1NC(=S)S/C1=C\C1=Cc2ccccc2OC1 | 72.4 µM |  |  |  | 49.3% |  |  |  |  |
| > 100 µM | > 100 µM | > 100 µM | > 100 µM | O=C(O)CN1C(=O)/C(=C/C2=Cc3ccccc3OC2)SC1=S |  |  |  |  |  |  |  |  |  |
| > 100 µM | > 100 µM | > 100 µM | > 100 µM | CN1C(=O)S/C(=C\C2=Cc3ccccc3OC2)C1=O |  |  |  |  |  |  |  |  |  |
| > 100 µM | > 100 µM | > 100 µM | > 100 µM | CCN1C(=O)S/C(=C\C2=Cc3cc(Br)ccc3OC2C)C1=O (racemic) |  |  |  |  |  |  |  |  |  |
| 8.1 µM | 29.7 µM | 55.7 µM | 21.3 µM | O=C1NC(=O)/C(=C/C2=Cc3ccccc3OC2)N1 | 180 µM | 53.3% |  |  |  |  |  |  |  |
| 89.1 µM | > 200 µM | 90.4 µM | 13.2 µM | CCN1C(=O)S/C(=C\C2=Cc3cccc(OC)c3OC2)C1=O | 75 µM |  |  |  |  |  |  | 53.2% |  |
